Assay results from ChEMBL document CHEMBL1148054, “Chemical and bioactive constituents from Zanthoxylum simulans” (J Nat Prod, 1994).
Calls of active or inactive are those of the source. The calls are words filed in the database; no cut-off is given here.

Assays:
ZR-75-1 = test: Cytotoxicity against human ZR-75-1 cells; assay type: functional; details: ZR-75-1, read-out: ED50
Outline: (§1)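 Cultured human cancer lines and murine P-388 cells. Complete dose-response data from at least five concentrations of test substance, each tested in duplicate.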

HL-60 [1] = test: Induction of terminal cell differentiation in human HL60 cells assessed as naphthol AS-D chloroacetate esterase activity at 32.3 uM after 4 days; assay type: functional
Outline: (§2)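 HL-60 cells were grown in RPMI 1640 with 5% heat-inactivated calf serum at 37°, 5% CO2. They were diluted to 1.2×10^5 cells/ml, preincubated 18 h, then exposed 4 days to DMSO-dissolved samples (final DMSO 0.1%, matched vehicle controls). Specific esterase (naphthol AS-D chloroacetate) was scored cytochemically with a commercial kit as the percentage of differentiated cells.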

HL-60 [2] = test: Induction of terminal cell differentiation in human HL60 cells assessed as naphthol AS-D chloroacetate esterase activity at 4 uM after 4 days; assay type: functional; outline: as §2
HL-60 [3] = test: Induction of cell differentiation in human HL60 cells assessed as alpha naphthyl esterase activity at 16.2 uM after 4 days; assay type: functional
Outline: (§3)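 HL-60 cells in RPMI 1640 with 5% heat-inactivated calf serum at 37° under 5% CO2. Log-phase cells diluted to 1.2×10^5 cells/ml and preincubated 18 h, then samples added in DMSO (final 0.1%, DMSO controls). Cells scored after 4 days.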

HL-60 [4] = test: Induction of terminal cell differentiation in human HL60 cells assessed as cell viability at 64.6 uM by trypan blue exclusion method; assay type: functional; details: read-out: Activity
Outline: (§4)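 HL-60 cells preincubated 18 h at 1.2×10^5 cells/ml, then exposed 4 days to samples in DMSO (final 0.1%). Viability by trypan blue exclusion: viable/(viable+dead)×100. Cell counts also taken after 4 days.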

HL-60 [5] = test: Induction of cell differentiation in human HL60 cells assessed as alpha naphthyl esterase activity at 32.3 uM after 4 days; assay type: functional; outline: as §3
HL-60 [6] = test: Induction of terminal cell differentiation in human HL60 cells assessed as naphthol AS-D chloroacetate esterase activity at 8.1 uM after 4 days; assay type: functional; outline: as §2
[7] = Cytotoxicity against human BC1 cells; assay type: functional; details: read-out: ED50 (the source's name); outline: as §1
HL-60 [8] = test: Induction of terminal cell differentiation in human HL60 cells assessed as inhibition of [3H]thymidine incorporation at 4 uM after 4 days by liquid scintillation; assay type: functional; design: scale not given: the % may be the effect or the level left
Outline: (§5)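 HL-60 cells were kept in RPMI 1640 with 5% heat-inactivated calf serum and penicillin/streptomycin at 37° under 5% CO2. Log-phase cells were diluted to 1.2×10^5 cells/ml and preincubated 18 h. Samples were added in DMSO (final 0.1%; vehicle controls matched) for 4 days. Aliquots then got 0.5 μCi/ml [3H]thymidine for 16 h more, were harvested and scintillation-counted. % incorporation per 10^6 cells = sample DPM / DMSO-control DPM.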

P388 = test: Cytotoxicity against mouse P388 cells; assay type: functional; details: read-out: ED50 (the source's name); outline: as §1
[9] = Cytotoxicity against human multidrug-resistant KBV1 cells in absence of vinblastine; assay type: functional; details: KB-V1, read-out: ED50 (the source's name); outline: as §1
HL-60 [10] = test: Induction of cell differentiation in human HL60 cells assessed as alpha naphthyl esterase activity at 8.1 uM after 4 days; assay type: functional; outline: as §3
HL-60 [11] = test: Induction of terminal cell differentiation in human HL60 cells assessed as cell viability at 32.3 uM by trypan blue exclusion method; assay type: functional; details: read-out: Activity; outline: as §4
HL-60 [12] = test: Induction of terminal cell differentiation in human HL60 cells at 4 uM after 4 days by NBT reduction assay; assay type: functional
Outline: (§6)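 Log-phase HL-60 cells (RPMI 1640, 5% heat-inactivated calf serum, 37°, 5% CO2) were diluted to 1.2×10^5 cells/ml, preincubated 18 h, then treated 4 days with samples in DMSO (final 0.1%; DMSO controls). 10^6 cells were mixed 1:1 with fresh PBS holding 2 mg/ml NBT and 5 μg/ml TPA, 1 h at 37°. Formazan-positive cells were counted microscopically as % NBT-positive.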

Platelet [13] = test: Antiplatelet activity against rabbit platelet assessed as inhibition of arachidonic acid-induced platelet aggregation at 100 ug/ml; assay type: functional; details: Oryctolagus cuniculus
HL-60 [14] = test: Induction of cell differentiation in human HL60 cells assessed as alpha naphthyl esterase activity at 4 uM after 4 days; assay type: functional; outline: as §3
HL-60 [15] = test: Induction of terminal cell differentiation in human HL60 cells at 16.2 uM after 4 days by NBT reduction assay; assay type: functional; outline: as §6
HL-60 [16] = test: Induction of terminal cell differentiation in human HL60 cells at 32.3 uM after 4 days by NBT reduction assay; assay type: functional; outline: as §6
Platelet [17] = test: Antiplatelet activity against rabbit platelet assessed as inhibition of collagen-induced platelet aggregation at 100 ug/ml; assay type: functional; details: Oryctolagus cuniculus
HL-60 [18] = test: Induction of terminal cell differentiation in human HL60 cells assessed as cell viability at 4 uM by trypan blue exclusion method; assay type: functional; details: read-out: Activity; outline: as §4
HL-60 [19] = test: Cytotoxicity against human HL60 cells by [3H]thymidine incorporation assay; assay type: cell-based
Outline: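 After 4-day sample treatment, 100 μl of HL-60 cells pulsed with 0.5 μCi/ml [3H]thymidine (65 Ci/mmol) for 16 h. Cells harvested and counted by liquid scintillation. Incorporation per 10^6 cells given as sample DPM divided by DMSO-control DPM.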

HL-60 [20] = test: Induction of terminal cell differentiation in human HL60 cells at 8.1 uM after 4 days by NBT reduction assay; assay type: functional; outline: as §6
HL-60 [21] = test: Induction of terminal cell differentiation in human HL60 cells assessed as cell viability at 16.2 uM by trypan blue exclusion method; assay type: functional; details: read-out: Activity; outline: as §4
HT-1080 = test: Cytotoxicity against human HT1080 cells; assay type: functional; details: read-out: ED50 (the source's name); outline: as §1
Lu1 = test: Cytotoxicity against human Lu1 cells; assay type: functional; details: read-out: ED50 (the source's name); outline: as §1
HL-60 [22] = test: Induction of terminal cell differentiation in human HL60 cells assessed as inhibition of [3H]thymidine incorporation at 8.1 uM after 4 days by liquid scintillation; assay type: functional; design: scale not given: the % may be the effect or the level left; outline: as §5
HL-60 [23] = test: Induction of terminal cell differentiation in human HL60 cells assessed as inhibition of [3H]thymidine incorporation at 32.3 uM after 4 days by liquid scintillation; assay type: functional; design: scale not given: the % may be the effect or the level left; outline: as §5
SK-MEL = test: Cytotoxicity against human SK-MEL cells; assay type: functional; details: read-out: ED50 (the source's name); outline: as §1
HL-60 [24] = test: Induction of terminal cell differentiation in human HL60 cells assessed as cell viability at 8.1 uM by trypan blue exclusion method; assay type: functional; details: read-out: Activity; outline: as §4
LNCaP = test: Cytotoxicity against human LNCAP cells; assay type: functional; details: read-out: ED50; outline: as §1
HL-60 [25] = test: Cytotoxicity against human HL60 cells at 64.6 uM by alpha naphthyl esterase activity assay; assay type: cell-based; details: hl-60, 64.6 µM
Outline: (§7)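 After 4-day treatment of HL-60 cells (samples in DMSO, final 0.1%), cells stained cytochemically for α-naphthyl acetate esterase or naphthol AS-D chloroacetate esterase.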

HL-60 [26] = test: Cytotoxicity against human HL60 cells at 64.6 uM by naphthol AS-D chloroacetate esterase activity; assay type: cell-based; details: hl-60, 64.6 µM; outline: as §7
[27] = Cytotoxicity against human U373 cells; assay type: functional, U-373MG ATCC; details: U373 MG, read-out: ED50; outline: as §1
HL-60 [28] = test: Induction of terminal cell differentiation in human HL60 cells assessed as inhibition of [3H]thymidine incorporation at 16.2 uM after 4 days by liquid scintillation; assay type: functional; design: scale not given: the % may be the effect or the level left; outline: as §5
HL-60 [29] = test: Induction of terminal cell differentiation in human HL60 cells assessed as naphthol AS-D chloroacetate esterase activity at 16.2 uM after 4 days; assay type: functional; outline: as §2
Col2 = test: Cytotoxicity against human Col2 cells; assay type: functional; details: read-out: ED50 (the source's name); outline: as §1
HL-60 [30] = test: Cytotoxicity against human HL60 cells at 64.6 uM by NBT reduction assay; assay type: cell-based; details: hl-60, 64.6 µM; outline: as §3
KB = test: Cytotoxicity against human KB cells; assay type: functional; details: read-out: ED50 (the source's name); outline: as §1
Platelet [31] = test: Antiplatelet activity against rabbit platelet assessed as inhibition of platelet activating factor-induced platelet aggregation at 100 ug/ml; assay type: functional; details: Oryctolagus cuniculus
A-431 = test: Cytotoxicity against human A431 cells; assay type: functional; details: read-out: ED50 (the source's name); outline: as §1
[32] = Cytotoxicity against human multidrug-resistant KBV1 cells in presence of vinblastine; assay type: functional; details: KB-V1, read-out: ED50 (the source's name); outline: as §1

SMILES: CC(C)=CCCC1(C)C=Cc2c(c3ccccc3n(C)c2=O)O1 (centres undefined)
- EC50 (ZR-75-1): 10 µM
- Activity (HL-60 [1]): 14.5%
- Activity (HL-60 [2]): 5%
- Activity (HL-60 [3]): 7.4%
- viability at 64.6 µM (HL-60 [4]): 9%
- Activity (HL-60 [5]): 24.3%
- Activity (HL-60 [6]): 5.5%
- EC50 [7]: 28.8 µM
- Activity (HL-60 [8]): 0%
- EC50 (P388): 5.2 µM
- EC50 [9]: 21.3 µM
- Activity (HL-60 [10]): 5.5%
- viability at 32.3 µM (HL-60 [11]): 78%
- Activity (HL-60 [12]): 3.5%
- Activity (Platelet [13]): inactive
- Activity (HL-60 [14]): 4.5%
- Activity (HL-60 [15]): 9%
- Activity (HL-60 [16]): 15.4%
- Activity (Platelet [17]): inactive
- viability at 4 µM (HL-60 [18]): 98%
- Activity (HL-60 [19]): Toxic
- Activity (HL-60 [20]): 8%
- viability at 16.2 µM (HL-60 [21]): 93%
- EC50 (HT-1080): 28.8 µM
- EC50 (Lu1): 28.8 µM
- Activity (HL-60 [22]): 0%
- Activity (HL-60 [23]): 0%
- EC50 (SK-MEL): 28.4 µM
- viability at 8.1 µM (HL-60 [24]): 95%
- EC50 (LNCaP): 18.7 µM
- Activity (HL-60 [25]): Toxic
- Activity (HL-60 [26]): Toxic
- EC50 [27]: 17.1 µM
- Activity (HL-60 [28]): 0%
- Activity (HL-60 [29]): 6.5%
- EC50 (Col2): 30.4 µM
- Activity (HL-60 [30]): Toxic
- EC50 (KB): 15.2 µM
- Activity (Platelet [31]): inactive
- EC50 (A-431): 28.8 µM
- EC50 [32]: 6.5 µM

SMILES: COc1ccc2c(c1OC)C(CC1(C)C=Cc3c(c4cccc(OC)c4n(C)c3=O)O1)N(C)c1c-2ccc2cc3c(cc12)OCO3 (centres undefined)
- Activity (Platelet [13]): inactive
- Activity (Platelet [17]): inactive
- Activity (Platelet [31]): inactive
